Measurements taken from the EternaBench riboswitch data.

System: MS2 coat protein
Test: apparent Kd, MS2 coat protein; higher = weaker binding; RNA-MaP array; FMN 200 µM where present
Procedure, shortened: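 Apparent Kd: the median of filtered binding-curve fits from single clusters. Designs were transcribed on Illumina sequencing-chip clusters by stalled E. coli RNA polymerase and titrated with SNAP-549-labelled MS2 coat protein from 0.7 or 1.5 nM, doubling to 3 µM, in 100 mM Tris-HCl pH 7.5, 80 mM KCl, 4 mM MgCl2, BSA, DTT, yeast tRNA and Tween-20. Each series ran without and then with constant ligand, and green signal was normalised to red-channel RNA signal and control-cluster median Fmax.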

[1] = designed as: OFF switch for flavin mononucleotide, no ligand
[2] = ligand present: flavin mononucleotide, designed as: OFF switch for flavin mononucleotide
[3] = designed as: ON switch for flavin mononucleotide, no ligand
[4] = ligand present: flavin mononucleotide, designed as: ON switch for flavin mononucleotide

Sequence | apparent Kd [1] [nM] | apparent Kd [2] [nM] | apparent Kd [3] [nM] | apparent Kd [4] [nM]
GUUGUCUAUGUAGGAUAUGCGAGGCGAGGCCUCGCAGAAGGACAUGAGGAUCACCCAUGUAUUGCGGUCUGCGUUCAGAUCGCU | 32.9 | 286 |  | 
GUUGUGUAUGUAGGAUAUGCGAAGCAAAGCUUCGCAGAAGGACAUGAGGAUCACCCAUGUAUUGCAGCCUGCAAACAGGCUGCU | 40.2 | 170 |  | 
GUUGUGUGAGGAUAUUCCUGGCCGUGUGGCCGGUUUGGGUGGCAGAAGGUACAUGAGGAUCACCCAUGUACGGG | 96.9 | 75.8 |  | 
GUUGUUCGAGGAUAUACAUGAGGAUCACCCAUGUGUGUUGUGGGCGACGUUCGUUUAUGUAGAAGGCGAGCGGC | 63.3 | 92.1 |  | 
GUUUAGUGAGGAUAUGUGGCUUCGAUCGUGCGAAGAAGGCUACAGAAGGCACAUGAGGAUCACCCAUGUUCCUC | 101 | 728 |  | 
GUUUGUUAUUAGAAGGUGCCAGCGAGAGCUGCAACAUGAGGAUCACCCAUGUGUCGGUGACGACGCAAGGAUAUGGUGGUGGAU |  |  | 402 | 193
GUUUUUCCUCAUGUACAUGAGGAACAUGAGGAUCACCCAUGUAGAAGGAAUUUUUUUAAGUUUAGUUAGGAUAUACAUAUAUUU | 72.9 | 64.5 |  | 
UAAAAGCGGAAGGAUAUGUGUCUAAAGUCUGUAGCAGAAGGUCCGACAUGAGGAUCACCCAUGUGACCUGGUGC | 11.1 | 13.9 |  | 
UAAAAGUGAGGAUAUCCAAUAUAUGACAUGAGGAUCACCCAUGUUUCCACUCGUACCUCCGGAGAAGGCACAAAGU | 29.5 | 28.5 |  | 
UAAACACCCUCAUGUGCCUGAGGACAUGAGGAUCACCCAUGUGAGGAUAUAGCCAUUAAAUCUAACUAGAAGGUAUAGGAAAUC | 651 | 190 |  | 
UAACAAAUUGUCAGGAUAUCAGUCCCGGCCCAGAUUGAGAAGGGACAUGAGGAUCACCCAUGUAUGAUUCUCAG |  | 114 |  | 
UAACAGACGCCUUACAUGAGGAUCACCCAUGUGGCCUUAACCAGAAGGCCCGGAAGAUGACUCAGGGAGGAUAUGGUUUAACAG |  |  | 349 | 57.3
UAACAGCAAGGAUAUACGGGCUGUGCUUUUCAUUUCUUACAACAUGAGGAUCACCCAUGUAGAAGGUGCAACAU | 32.5 | 76.9 |  | 
UAACCUCGCGUCAGGAUAUGUGAGGACUGUGACGCACAGAAGGGACAUGAGGAUCACCCAUGUGAAAGAAAUAA | 26.8 | 82.5 |  | 
UAAGAAGCACUCGGAACCGGACAAUGAGAAGGCCACGCACAUGAGGAUCACCCAUGUAAAGCUAUGGAGGAUAUCAUGAUGGAA |  |  | 80.9 | 8.71
UAAGAUUAUUGAGGAUAUGGUAAUUUUUAUUAACCAGAAGGCAAACUCAACAUGAGGAUCACCCAUGUAUAAAGGGUAUUAGUU | 68 | 63.4 |  | 
UAAGCGAUACAGAAGGGAAACAUGAGGAUCAGCCGCGACAUGAGGAUCACCCAUGUUUACUUAUUUCAGGAUAUGUACAGUAGC |  |  | 612 | 272
UAAGUACAGAAGUACUCCGGGUCCAGAAGGGACAUGAGGAUCACCCAUGUACCGUUGAUUGCUUGUCAGGAUAUGGACCCGGCC | 6.83 | 25.7 |  | 
UAAUAAUAAUAAUAGCAGUUACAUGAGGAUCACCCAUGUAUAUAGGAUAUCGUCAGGAAUACUGACGAGAAGGAUAUACUCUGC | 21.9 | 26.2 |  | 

Sequence | apparent Kd [1] [nM] | apparent Kd [2] [nM] | apparent Kd [3] [nM] | apparent Kd [4] [nM]
UAAUAAUAGCAAGGAUAUGAUUAUUAUAAUAUAUCAGAAGGUGCACAUGAGGAUCACCCAUGUUUUAUAAUUUGUAAUUUAAAU | 54.4 | 37.9 |  | 
UAAUAAUAGUCAGGAUAUAGUUAUUAUAAUAUACUAGAAGGGACACAUGAGGAUCACCCAUGUUUUAUAAUUUGUAAUUUAAAU | 21.6 | 17.7 |  | 
UAAUAAUUAUGAGGAUAUAUACAACAUGAGGAUCACCCAUGUACCCAUGUAGUAGAAGGCAUAUUUUUAGUUAAUAAUAUAACU |  |  | 82.2 | 33
UAAUCACCCUCAUGUACCUGAGGACAUGAGGAUCACCCAUGUAAGGAUAUAGCCAUUAAAUCUAACUAGAAGGUAUAGGUAAUC | 808 | 624 |  | 
UAAUCUCAGAUAGGAUAUAUAGGAUAACUUAAGACCUAACAUGAGGAUCACCCAUGUGAUUAUUCGUAGAAGGAUCAUUGAACA |  |  | 259 | 263
UAAUGUUAGCGAGGAUAUCGUUUAUUGAAGUUACGAGAAGGCGCUCUUCUUACAUGAGGAUCACCCAUGUCUGUUUUGCAUGAU |  |  |  | 51.9
UAAUUACCGAUCGGUUUGACUUAGCAGGAUAUACAUGAGGAUCACCCAUGUCAAGGGCGUGCCCGGUAGAAGGGUUGGGUUCAA | 35.1 | 54.9 |  | 
UACAGACAUGAGGAUCACCCAUGUGAGGAUAUCGAUAACGAUAAAAUAAUAUAAACAACGAGAAGGCACAGCAU | 34.3 | 40.3 |  | 
UACAUGAGGAUCACCCAUGUUUUGUCGUGUAUGGUAUUUAUCUAGGAUAUCAAUCUAUGUAUUUAUGAGAAGGAGAAUAUUAAU | 41.8 | 37.3 |  | 
UACAUGUGAGGAUAUGUACGAGACCCUGACGGGCCUCGCAGGCAGAAGGCACAUGAGGAUCACCCAUGUGACCG | 27.2 | 99.1 |  | 
UACGAUGUACAUGAGGAUCACCCAUGUCAUAUGCCCGUGACACAGGAUAUCCAGGAUAGGCCAAAGGAGAAGGGUGAUCCGCGG |  |  | 66.9 | 139
UACGCACAGAAGUACUCCGGGUCCAGAAGGGACAUGAGGAUCACCCAUGUACCGUUGAUUGCUUGUCAGGAUAUGGACCCGGCC | 6.82 | 26.3 |  | 
UACGGACAUGAGGAUCACCCAUGUGAGGAUAUCGGUACCGAUAGCAUAAUCUACUCGGCGAGAAGGCACAGCGU | 30.7 | 40.1 |  | 
UACUACGCAGGAUAUACAUGAGGAUCACCCAUGUGUCUGCGAUAGGCACGUGAAAUCCGUAGAAGGGUGUAGAU | 42 | 109 |  | 
UACUUGUCAGGAUAUCUUACAUUAACAUCGUAGUUACAAUUGGAGAAGGGACAUGAGGAUCACCCAUGUUUGGC | 25.8 | 34.5 |  | 
UAGAAGUCAGGAUAUCCUGCUCGUCACUUGCGUGAUGAGUAGGAGAAGGGACAUGAGGAUCACCCAUGUAAAGC | 61.1 | 49.5 |  | 
UAGAAUCGAGGAUAUACAUGAGGAUCACCCAUGUGUGGCCAUACGGUGUGGUCGUCAGGUAGAAGGCGAUUAUA | 34.4 | 14.6 |  | 
UAGAGCGCUUGAGGAUAUCGUUUUGUGAUGGUACUCAUGCCUGUUACAUGAGGAUCACCCAUGUACGAGAAGGCAGGCCGUUAG | 58.1 | 30.5 |  | 
UAGAUGGGAGGAUAUACGUAGAUGCAGAUUCGUGUGGUGCUACAUGAGGAUCACCCAUGUAGAAGGCCCGUCUU | 17 | 98.1 |  | 

Sequence | apparent Kd [1] [nM] | apparent Kd [2] [nM] | apparent Kd [3] [nM] | apparent Kd [4] [nM]
UAGAUGGGAGGAUAUACGUAGUUGCAGGUUCGUGUGGUGCUACAUGAGGAUCACCCAUGUAGAAGGCCCGUCUU | 14.7 | 40.6 |  | 
UAGAUGUGAGGAUAUACGUAGAUGCAGGUUCGUGUGGUGCUACAUGAGGAUCACCCAUGUAGAAGGCACGUCUU | 19.3 | 20.2 |  | 
UAGGUACGAGGAUAUACAUAGAUACAGACACAUGUAGAUGUACAUGAGGAUCACCCAUGUAGAAGGCGUAUAUA | 67.8 | 237 |  | 
UAGGUUUGUAGUUACAUCCCUACACAGGAUAUAGGUAGUUACAUGAGGAUCACCCAUGUUCGAACUUAGAAGGGUGGAUCGUUG |  |  | 48 | 10.3
UAGUAGAUCCGAGGAUAUACAAUCCGGAAACGGUACAUGAGGAUCACCCAUGUAGAAGGCGGAUCUACAGGUACUAAAGUACCA | 5.68 | 7.82 |  | 
UAGUUAUUCACAGGAUAUCGCCUCUUAUUACAUGAGGAUCACCCAUGUUUAGUUAGUUACAUGUUCGAGAAGGGUGUAGUUGUU | 554 | 819 |  | 
UAGUUGCUAGGAUAUACUUGGGCAACUACUGAACCUAUAUAACAUGAGGAUCACCCAUGUAGAAGGAGCAUAUA | 23.1 | 19.1 |  | 
UAUACACAUGAGGAUCACCCAUGUGAGGAUAUGUUAAUUUUAAUGAAAAUUAAAAUUAACAGAAGGCACAUAUA | 64.1 | 80.3 |  | 
UAUACUAGAUAGGAUAUACUAUAUAUAUUAUUCGUAGAAGGAUCUACAUGAGGAUCACCCAUGUUAACAGCAGU | 47.6 | 37 |  | 
UAUAGCCCUAGUUCGAGUGUCUAGGAGGAUAUACAGAGGCAGCCAAAGACAUGAGGAUCACCCAUGUAGAAGGCCUAGACGGUA |  | 82.3 |  | 
UAUAUACAUGAGGAUCACCCAUGUCAGGAUAUUAGAUAUAUAUAUACAUAUAAUUAUUUAAGAAGGGACACUAA | 43.8 | 46 |  | 
UAUAUAUAAUAUAUUAACAUGAGGAUCACCCAUGUCGCUAGACAGGAUAUAUUUUAUUUUUUUAAGUAGAAGGGUCAUAUAAUU |  |  | 63.7 | 86.1
UAUAUAUAGUAAGGAUAUAUAUUUAUUUUAUAAAUAGAAGGUACAGACAUGAGGAUCACCCAUGUUAUAAUAUGGACAUGUGGA | 52.5 | 69.4 |  | 
UAUAUAUAGUAAGGAUAUAUAUUUUUUUUAUAAAUAGAAGGUACAGACAUGAGGAUCACCCAUGUUAUAAUAUGGACAUGUGGA | 101 | 101 |  | 
UAUAUAUAGUAAGGAUAUGUAUAUAUAUUAUAAACAGAAGGUACUGACAUGAGGAUCACCCAUGUUUUAGUGUGGGCAUGUAGA | 75.1 | 96.1 |  | 
UAUAUAUAGUAAGGAUAUGUAUAUAUUUUGUAAACAGAAGGUACUGACAUGAGGAUCACCCAUGUUUUAGUGUGGGCAUGUAGA | 80.8 | 130 |  | 
UAUAUAUAGUAAGGAUAUGUAUUAAUUAUAUAAACAGAAGGUACUGACAUGAGGAUCACCCAUGUUUUAGUGUGGGCAUGUAGA | 81.5 | 122 |  | 
UAUAUAUAGUAAGGAUAUGUAUUAAUUUUAUGAACAGAAGGUACUGACAUGAGGAUCACCCAUGUUUUAGUGUGGGCAUGUAGA | 85.5 | 122 |  | 
